Experimental data of several laboratories.
Each line is one published result; the experiments were not run side by side.
FGFR1: Fibroblast growth factor receptor 1 (FGFR1, Homo sapiens, UniProt P11362)

With `Cc1noc([C@H]2C[C@@H](c3ccc(C(F)(F)F)cc3)CN(C(=O)N3CCS(=O)(=O)C3)C2)n1` the remaining binding was 100% (FGFR1; cell-free assay, competition with immobilised ligand; 1 µM).
With `CN(c1ncccc1CNc1nc(Nc2ccc3c(c2)CC(=O)N3)ncc1C(F)(F)F)S(C)(=O)=O` the inhibition was 80.1% (FGFR1; enzyme activity, inhibitor; 1 µM).
With `C=CC(=O)Nc1cc(Nc2nccc(Nc3cc(Cl)c(F)cc3C(C)(C)O)n2)c(OC)cc1N1CC[C@@H](N(C)C)C1` the inhibition was 3% (FGFR1; enzyme activity, inhibitor; 1 µM).
For `N#CCCc1ccc2c(c1)-c1[nH]c3ccc([N+](=O)[O-])cc3c1CC(=O)N2`, the remaining signal was 91.9% (FGFR1; cell-free assay; 0.5 µM).
For `Cc1cc(NC(=O)c2cccc3cc(-c4cccc5[nH]nc(N)c45)ccc23)ccc1F`, the activity vs control was 95% (FGFR1; enzyme activity, inhibitor; 0.1 µM).
For `CC(C)(O)c1cncc(-c2nc3ccc(F)cc3n2C2CC2)c1`, the remaining binding was 100% (FGFR1; cell-free assay, competition with immobilised ligand; 1 µM).
The inhibition of `COc1cc2ncnc(Nc3ccc(Oc4ccccc4)cc3C)c2cc1OC` is reported as 5% (FGFR1; enzyme activity, inhibitor; 1 µM).
For `CC/C(=N\NC(=O)NCc1cccc(O)c1)c1ccc(O)c(C)c1O`, the inhibition was 10.8% (Fibroblast growth factor receptor 1 (FGFR1, Homo sapiens, UniProt P11362, V561M); enzyme activity, inhibitor; 0.1 µM).
The remaining signal of `O=C1Nc2ccc(Cl)cc2C1=Cc1cc(Cl)c(O)c(Cl)c1` is reported as 90.8% (FGFR1; cell-free assay; 0.5 µM).
`C/C=C/C(=O)Nc1ccc(-n2nc3c(=O)[nH]nc(N)c3c2-c2oc3ccc(C)cc3c2C)cc1` gave an inhibition of 20.2% (FGFR1; enzyme activity, inhibitor, ELISA; 10 nM).
With `Clc1ccc(Nc2nnc(Cc3ccncc3)c3ccccc23)cc1` the remaining signal was 97.2% (FGFR1; cell-free assay; 0.5 µM).
`C/C=C/C(=O)NCc1ccc(-n2nc3c(=O)[nH]nc(N)c3c2-c2oc3ccc(C)cc3c2C)cc1` has an inhibition of 11.1% (FGFR1; enzyme activity, inhibitor, ELISA; 10 nM).
`CSc1nc(C)c(-c2ccnc(Nc3ccc(N4CCOCC4)cc3)c2)[nH]1` gave an inhibition of 26.2% (FGFR1; cell-free assay, inhibitor; 10 µM).
`CN(c1nccc(-c2cnn3ncccc23)n1)C1CC1` has a remaining binding of 75% (FGFR1; binding; 1 µM).
For `CNC(=O)c1cc(Oc2ccc(NC(=O)Nc3ccc(Cl)c(C(F)(F)F)c3)cc2)ccn1`, the inhibition was 69% (FGFR1; enzyme activity, inhibitor; 0.3 µM).
`C[C@@H]1CN(c2cc(-c3n[nH]c4ccc(OC5(C)CC5)cc34)ncn2)C[C@H](C)O1` has a remaining binding of 100% (FGFR1; cell-free assay, competition with immobilised ligand; 0.1 µM).
The remaining signal of `C[S+]([O-])c1ccc(-c2nc(-c3ccncc3)c(-c3ccc(F)cc3)[nH]2)cc1` (stereo not drawn) is reported as 90.7% (FGFR1; cell-free assay; 0.5 µM).
With `Cc1cc(NC(=O)c2cccc(S(F)(F)(F)(F)F)c2)cc(-n2ccn3nc(-c4cccnc4)cc23)c1` the remaining binding was 100% (FGFR1; cell-free assay, competition with immobilised ligand; 1 µM).
The remaining signal of `Cc1ccc(C(=O)Nc2ccc(CN3CCN(C)CC3)c(C(F)(F)F)c2)cc1C#Cc1cnc2cccnn12` is reported as 4.8% (FGFR1; cell-free assay; 23.5 nM).
`CSc1cccnc1N1CCN(Cc2nc3ccccc3[nH]2)CC1` gave a remaining binding of 100% (FGFR1; cell-free assay, competition with immobilised ligand; 1 µM).
`Oc1cccc(-c2nc(N3CCOCC3)c3oc4ncccc4c3n2)c1` gave a remaining signal of 91.7% (FGFR1; cell-free assay; 0.5 µM).
`CNCc1ccccc1-c1csc([C@@H](C)Nc2nc(C)nc3cc(OC)c(OC)cc23)c1` gave a remaining binding of 100% (FGFR1; cell-free assay, competition with immobilised ligand; 1 µM).
The inhibition of `COc1cc(/C=C/C(=O)c2ccc(NC3=C(Cl)C(=O)c4ccccc4C3=O)cc2)cc(OC)c1OC` is reported as greater than 70% (FGFR1; enzyme activity, inhibitor, ADP detection; 1 µM).
`CC(=O)N1CCC(c2ccc(C(=O)NC3=NCCN3)cc2C(F)(F)F)CC1` gave a remaining binding of 100% (FGFR1; cell-free assay, competition with immobilised ligand; 1 µM).
The remaining signal of `CCOC(=O)c1c(C)[nH]c(/C=C2\C(=O)Nc3ccccc32)c1C` is reported as 78.6% (FGFR1; cell-free assay; 0.5 µM).
`CCC(=O)N[C@@H]1CC[C@H](C(=O)N(C)c2ccc(-c3nc4ccccc4o3)cc2)C1` gave a remaining binding of 87% (FGFR1; cell-free assay, competition with immobilised ligand; 1 µM).
`CCCS(=O)(=O)Nc1ccc(F)c(C(=O)c2c[nH]c3ncc(-c4ccc(Cl)cc4)cc23)c1F` gave an inhibition of less than 10% (FGFR1; enzyme activity, inhibitor; 1 µM).
